Laboratory results as given in ChEMBL document CHEMBL1126276, “Synthesis and antimalarial properties of 1-imino derivatives of 7-chloro-3-substituted-3,4-dihydro-1,9(2H,10H)-acridinediones and related structures” (J Med Chem, 1992).

What was measured:
Plasmodium berghei [1] = test: Antimalarial activity was measured against mice (Mus musculus) infected with Plasmodium berghei by subcutaneous administration of 160 mg/kg dose; type: organism-based; design: dose 160 mg/kg, route subcutaneous; conditions: in vivo, sc
Summary of the method: (§1)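 […] in mice infected with a normal drug-sensitive P. berghei strain. Compound dissolved or suspended in sesame or peanut oil, given as a single subcutaneous dose 72 h postinfection.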

Plasmodium berghei [2] = test: Antimalarial activity was measured against mice (Mus musculus) infected with Plasmodium berghei by subcutaneous administration of 640 mg/kg dose; type: organism-based; design: dose 640 mg/kg, route subcutaneous; conditions: in vivo, sc; summary of the method: as §1
Plasmodium berghei [3] = test: Antimalarial activity in Plasmodium berghei infected mice (Mus musculus) after 160 mg/kg subcutaneous dose; type: functional; summary of the method: as §1
Plasmodium berghei [4] = test: Antimalarial activity Plasmodium berghei infected mice (Mus musculus) after 640 mg/kg subcutaneous dose; type: functional; summary of the method: as §1
Plasmodium berghei [5] = test: (§2) Antimalarial activity in Plasmodium berghei infected mice (Mus musculus) after 40 mg/kg subcutaneous dose; type: functional; summary of the method: as §1
Plasmodium berghei [6] = test: Antimalarial activity in Plasmodium berghei infected mice (Mus musculus) after subcutaneous 160 mg/kg dose; type: functional
Summary of the method: (§3)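 Normal drug-sensitive P. berghei strain in mice. Compound dissolved or suspended in sesame or peanut oil, given parenterally as a single subcutaneous dose 72 h postinfection.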

Plasmodium berghei [7] = test: (§4) Antimalarial activity in Plasmodium berghei infected mice (Mus musculus) after 20 mg/kg subcutaneous dose; type: functional; summary of the method: as §3
Plasmodium berghei [8] = test: Antimalarial activity in Plasmodium berghei infected mice (Mus musculus) after subcutaneous 320 mg/kg dose; type: functional; summary of the method: as §3
Plasmodium berghei [9] = test: as §2; type: functional; summary of the method: as §3; remark: listed apart in the source
Plasmodium berghei [10] = test: Antimalarial activity in Plasmodium berghei infected mice (Mus musculus) after subcutaneous 640 mg/kg dose; type: functional; summary of the method: as §3
Plasmodium berghei [11] = test: (§5) Antimalarial activity in Plasmodium berghei infected mice (Mus musculus) after 80 mg/kg subcutaneous dose; type: functional; summary of the method: as §3
Plasmodium berghei [12] = test: as §4; type: functional; summary of the method: as §1; remark: listed apart in the source
Plasmodium berghei [13] = test: Antimalarial activity in Plasmodium berghei infected mice (Mus musculus) after 320 mg/kg subcutaneous dose; type: functional; summary of the method: as §1
Plasmodium berghei [14] = test: as §5; type: functional; summary of the method: as §1; remark: listed apart in the source
Plasmodium berghei [15] = test: Antimalarial activity was measured against mice (Mus musculus) infected with Plasmodium berghei by subcutaneous administration of 320 mg/kg dose; type: organism-based; design: dose 320 mg/kg, route subcutaneous; conditions: in vivo, sc; summary of the method: as §1

Row | Structure (SMILES) | No. of toxic deaths (Plasmodium berghei [1]) | No. of toxic deaths (Plasmodium berghei [2]) | Delta mean survival time (Plasmodium berghei [3]) | Delta mean survival time (Plasmodium berghei [4]) | Delta mean survival time (Plasmodium berghei [5]) | No. of cured mice (Plasmodium berghei [6]) | No. of cured mice (Plasmodium berghei [7]) | No. of cured mice (Plasmodium berghei [8]) | No. of cured mice (Plasmodium berghei [9]) | No. of cured mice (Plasmodium berghei [10]) | No. of cured mice (Plasmodium berghei [11]) | Delta mean survival time (Plasmodium berghei [12]) | Delta mean survival time (Plasmodium berghei [13]) | Delta mean survival time (Plasmodium berghei [14]) | No. of toxic deaths (Plasmodium berghei [15]) | No. of cured mice (Plasmodium berghei [6]; 160 mg/kg) | No. of cured mice (Plasmodium berghei [7]; 20 mg/kg) | Delta mean survival time (Plasmodium berghei [12]; 20 mg/kg) | Delta mean survival time (Plasmodium berghei [13]; 320 mg/kg) | Delta mean survival time (Plasmodium berghei [4]; 640 mg/kg)
1 | O=C(O)c1ccc(C2CC(=O)c3c(n(O)c4ccc(Cl)cc4c3=O)C2)cc1 (centres undefined) | 1 | 4 | -0.1 | 0.9 | -0.1 | – | – | – | – | – | – | – | – | – | – | – | – | – | – | –
2 | CCN(CC)CCCCCCC/N=C1\CC(c2ccc(Cl)cc2Cl)Cc2nc3ccc(Cl)cc3c(O)c21 (centres undefined) | – | – | 0.7 | – | 9.7 | 4 | 4 | 4 | 4 | 5 | 5 | 6.7 | 3.7 | – | – | – | – | – | – | –
3 | CCN(CC)CC/N=C1\CC(c2ccc(Cl)c(Cl)c2)Cc2c1c(=O)c1cc(Cl)ccc1n2O (centres undefined) | – | – | – | – | 8.8 | 5 | 1 | 5 | 3 | 5 | 3 | 10.5 | – | 12.7 | – | – | – | – | – | –
4 | CCCCNC(CC)C/N=C1\CC(c2ccc(C(F)(F)F)cc2)Cc2c1c(=O)c1cc(Cl)ccc1n2O (centres undefined) | – | 1 | – | – | 7.7 | 5 | 2 | 5 | 2 | 4 | 4 | 6 | – | – | – | – | – | – | – | –
5 | O=c1c2c(n(O)c3ccc(Cl)cc13)CC(c1cccc(C(F)(F)F)c1)C/C2=N\CCCCCCN1CCCCC1 (centres undefined) | 3 | 5 | – | – | 4 | 2 | – | – | – | – | – | – | – | 6.4 | 5 | – | – | – | – | –
6 | CN(C)CCC/N=C1\CC(c2ccc(Cl)cc2Cl)Cc2c1c(=O)c1cc(Cl)ccc1n2O (centres undefined) | – | 1 | – | – | – | 5 | 4 | – | 5 | 4 | – | 10.6 | – | – | – | – | – | – | – | –
7 | CC1/C(=N\CCCN(C)C)c2c(nc3ccc(Cl)cc3c2O)CC1c1ccc(C(F)(F)F)cc1 (stereo in doubt; trans) | – | – | – | – | – | – | – | 4 | – | 1 | – | – | – | – | – | 5 | 1 | 11 | 3.7 | 2.7
8 | O=c1c2c(n(O)c3ccc(Cl)cc13)CC(c1ccc(C(F)(F)F)cc1)C/C2=N\CCCNCCO (centres undefined) | – | 4 | – | – | 10.7 | 5 | – | 4 | 3 | 1 | 5 | 6.4 | – | – | 1 | – | – | – | – | –
9 | CN(C)CCC/N=C1\CC(c2ccc(C(F)(F)F)cc2)Cc2c1c(=O)c1cc(Cl)ccc1n2O (centres undefined) | 2 | 5 | – | – | – | 3 | 5 | 2 | 5 | 1 | 4 | – | – | – | 3 | – | – | – | – | –
10 | CCN(CC)CC(C)(C)C/N=C1\CC(c2ccc(C(F)(F)F)cc2)Cc2nc3ccc(Cl)cc3c(O)c21 (centres undefined) | – | – | – | 1.3 | 10.3 | 5 | 2 | 4 | 2 | 4 | 4 | 8.6 | 49.6 | 13.6 | – | – | – | – | – | –
11 | O=C1CC(c2ccc(C(F)(F)F)cc2)Cc2c1c(=O)c1cc(Cl)ccc1n2O (centres undefined) [FLOXACRINE] | – | – | – | 3.4 | – | 5 | 4 | 5 | 5 | 3 | 5 | 8.9 | – | – | – | – | – | – | – | –
12 | CC1/C(=N\CCCN(C)C)c2c(nc3ccc(Cl)cc3c2O)CC1c1ccc(Cl)cc1Cl (centres undefined) | – | – | – | 2.9 | 19.9 | 5 | 3 | 4 | 4 | 3 | 5 | 0.1 | 3.9 | – | – | – | – | – | – | –
